Assay results from ChEMBL document CHEMBL5653631, “A Potent and Selective ULK1 Inhibitor Suppresses Autophagy and Sensitizes Cancer Cells to Nutrient Stress” (iScience, 2018).
Values belong to the molecule of their own block, whether it stands above or below them.

Assays:
[1] = biological target: Protein-tyrosine kinase 6 (Homo sapiens) (UniProt Q13882); assay: Inhibition of human recombinant BRK at 500 nM in presence of ATP by radiometric assay relative to control
Summary of the method: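 Part of a radiometric in vitro activity panel of 327 recombinant human kinases. Each kinase was tested in duplicate at one inhibitor concentration. Activity remaining was expressed as a percentage of the vehicle control, and percent inhibition was taken as 100 minus that value.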

[2] = biological target: Proto-oncogene tyrosine-protein kinase Src (Homo sapiens) (UniProt P12931); assay: Inhibition of human recombinant SRC at 500 nM related to control ULK1
[3] = biological target: Serine/threonine-protein kinase MAK (Homo sapiens) (UniProt P20794); assay: Inhibition of human recombinant MAK at 500 nM related to control ULK1
[4] = biological target: Serine/threonine-protein kinase PRP4 homolog (Homo sapiens) (UniProt Q13523); assay: Inhibition of human recombinant PRP4 at 500 nM in presence of ATP by radiometric assay relative to control
[5] = biological target: T1, Cytoplasmic tyrosine-protein kinase BMX (Homo sapiens) (UniProt P51813); assay: Inhibition of human recombinant BMX at 500 nM related to control ULK1
T1 sequence (whole entry): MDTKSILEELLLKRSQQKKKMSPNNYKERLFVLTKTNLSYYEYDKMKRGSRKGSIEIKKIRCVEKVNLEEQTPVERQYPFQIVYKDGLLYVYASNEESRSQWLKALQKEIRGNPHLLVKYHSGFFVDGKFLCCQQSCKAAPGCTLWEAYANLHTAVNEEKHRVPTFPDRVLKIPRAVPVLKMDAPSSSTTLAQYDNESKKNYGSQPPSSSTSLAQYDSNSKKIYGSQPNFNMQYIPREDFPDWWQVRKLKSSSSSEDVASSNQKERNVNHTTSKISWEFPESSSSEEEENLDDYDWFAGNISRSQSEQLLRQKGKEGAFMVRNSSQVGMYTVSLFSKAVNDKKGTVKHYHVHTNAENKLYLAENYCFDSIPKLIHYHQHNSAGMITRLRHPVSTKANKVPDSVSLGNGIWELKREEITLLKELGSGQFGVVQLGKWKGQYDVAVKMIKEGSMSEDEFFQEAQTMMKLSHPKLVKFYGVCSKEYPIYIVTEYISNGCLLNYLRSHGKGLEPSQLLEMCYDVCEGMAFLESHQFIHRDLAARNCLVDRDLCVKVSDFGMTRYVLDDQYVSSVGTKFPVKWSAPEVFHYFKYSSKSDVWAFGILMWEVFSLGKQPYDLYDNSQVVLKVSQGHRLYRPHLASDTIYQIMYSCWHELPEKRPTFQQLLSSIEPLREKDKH

[6] = biological target: G protein-coupled receptor kinase 5 (Homo sapiens) (UniProt P34947); assay: Inhibition of human recombinant GPRK5 at 500 nM related to control ULK1
[7] = biological target: T2, Serine/threonine-protein kinase TAO3 (Homo sapiens) (UniProt Q9H2K8); assay: Inhibition of human recombinant TAO3 at 15 nM related to control ULK1
T2 sequence (whole entry): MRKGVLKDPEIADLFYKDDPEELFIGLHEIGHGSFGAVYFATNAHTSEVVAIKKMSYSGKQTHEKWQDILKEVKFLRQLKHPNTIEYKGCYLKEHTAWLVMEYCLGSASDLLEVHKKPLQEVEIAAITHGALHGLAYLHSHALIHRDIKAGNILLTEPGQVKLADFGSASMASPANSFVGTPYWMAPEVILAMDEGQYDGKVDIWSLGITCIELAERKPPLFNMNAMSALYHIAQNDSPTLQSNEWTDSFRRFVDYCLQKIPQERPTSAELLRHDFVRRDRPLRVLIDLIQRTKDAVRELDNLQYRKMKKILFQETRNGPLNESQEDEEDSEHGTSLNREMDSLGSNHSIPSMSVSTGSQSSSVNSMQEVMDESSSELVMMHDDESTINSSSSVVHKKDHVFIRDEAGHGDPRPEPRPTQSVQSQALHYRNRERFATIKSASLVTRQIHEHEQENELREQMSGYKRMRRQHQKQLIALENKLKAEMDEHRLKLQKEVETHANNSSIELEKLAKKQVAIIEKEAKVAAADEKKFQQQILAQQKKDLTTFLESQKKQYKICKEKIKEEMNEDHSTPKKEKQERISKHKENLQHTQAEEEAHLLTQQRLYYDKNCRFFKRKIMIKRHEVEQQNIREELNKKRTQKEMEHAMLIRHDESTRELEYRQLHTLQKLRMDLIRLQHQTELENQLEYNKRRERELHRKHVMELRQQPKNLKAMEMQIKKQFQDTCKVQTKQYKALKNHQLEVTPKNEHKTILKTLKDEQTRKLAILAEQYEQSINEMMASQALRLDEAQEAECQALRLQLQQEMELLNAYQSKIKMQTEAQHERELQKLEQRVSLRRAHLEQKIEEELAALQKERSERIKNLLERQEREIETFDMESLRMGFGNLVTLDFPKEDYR

[8] = biological target: Casein kinase I isoform gamma-1 (Homo sapiens) (UniProt Q9HCP0); assay: Inhibition of human recombinant CK1g1 at 15 nM in presence of ATP by radiometric assay relative to control
[9] = biological target: T3, cAMP-dependent protein kinase catalytic subunit PRKX (Homo sapiens) (UniProt P51817); assay: Inhibition of human recombinant PRKX at 15 nM in presence of ATP by radiometric assay relative to control
T3 sequence (whole entry): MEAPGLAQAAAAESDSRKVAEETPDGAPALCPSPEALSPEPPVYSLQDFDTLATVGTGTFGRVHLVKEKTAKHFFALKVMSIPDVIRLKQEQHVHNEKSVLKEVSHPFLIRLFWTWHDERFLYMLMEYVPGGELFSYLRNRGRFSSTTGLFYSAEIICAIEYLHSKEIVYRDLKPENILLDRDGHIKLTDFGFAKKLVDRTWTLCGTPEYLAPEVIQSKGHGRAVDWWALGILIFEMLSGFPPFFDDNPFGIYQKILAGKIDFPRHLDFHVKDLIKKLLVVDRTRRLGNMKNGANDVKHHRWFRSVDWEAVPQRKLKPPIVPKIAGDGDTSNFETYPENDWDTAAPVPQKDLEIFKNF

[10] = biological target: Serine/threonine-protein kinase MARK1 (Homo sapiens) (UniProt Q9P0L2); assay: Inhibition of human recombinant MARK1 at 40 nM related to control ULK1
[11] = biological target: Non-receptor tyrosine-protein kinase TYK2 (Homo sapiens) (UniProt P29597); assay: Inhibition of human recombinant TYK2 at 40 nM related to control ULK1
[12] = biological target: Interferon-induced, double-stranded RNA-activated protein kinase (Homo sapiens) (UniProt P19525); assay: Inhibition of human recombinant PKR at 40 nM related to control ULK1
Sequence of Interferon-induced, double-stranded RNA-activated protein kinase (Homo sapiens) (P19525 whole entry): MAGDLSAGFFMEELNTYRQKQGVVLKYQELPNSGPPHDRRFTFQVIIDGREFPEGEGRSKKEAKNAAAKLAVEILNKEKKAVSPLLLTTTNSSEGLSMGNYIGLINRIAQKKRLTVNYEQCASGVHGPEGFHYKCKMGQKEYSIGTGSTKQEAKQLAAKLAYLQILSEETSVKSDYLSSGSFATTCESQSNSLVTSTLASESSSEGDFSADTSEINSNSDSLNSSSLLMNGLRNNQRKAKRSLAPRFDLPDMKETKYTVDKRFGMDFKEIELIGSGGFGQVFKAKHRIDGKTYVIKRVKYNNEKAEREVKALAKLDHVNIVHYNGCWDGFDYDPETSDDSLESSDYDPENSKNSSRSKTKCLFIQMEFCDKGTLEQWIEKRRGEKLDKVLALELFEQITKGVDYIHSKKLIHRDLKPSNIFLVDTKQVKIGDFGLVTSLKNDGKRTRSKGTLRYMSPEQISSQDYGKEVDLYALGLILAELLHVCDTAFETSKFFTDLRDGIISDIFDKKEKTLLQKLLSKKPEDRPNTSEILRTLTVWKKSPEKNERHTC

Sequence of Serine/threonine-protein kinase PRP4 homolog (Homo sapiens) (Q13523 whole entry): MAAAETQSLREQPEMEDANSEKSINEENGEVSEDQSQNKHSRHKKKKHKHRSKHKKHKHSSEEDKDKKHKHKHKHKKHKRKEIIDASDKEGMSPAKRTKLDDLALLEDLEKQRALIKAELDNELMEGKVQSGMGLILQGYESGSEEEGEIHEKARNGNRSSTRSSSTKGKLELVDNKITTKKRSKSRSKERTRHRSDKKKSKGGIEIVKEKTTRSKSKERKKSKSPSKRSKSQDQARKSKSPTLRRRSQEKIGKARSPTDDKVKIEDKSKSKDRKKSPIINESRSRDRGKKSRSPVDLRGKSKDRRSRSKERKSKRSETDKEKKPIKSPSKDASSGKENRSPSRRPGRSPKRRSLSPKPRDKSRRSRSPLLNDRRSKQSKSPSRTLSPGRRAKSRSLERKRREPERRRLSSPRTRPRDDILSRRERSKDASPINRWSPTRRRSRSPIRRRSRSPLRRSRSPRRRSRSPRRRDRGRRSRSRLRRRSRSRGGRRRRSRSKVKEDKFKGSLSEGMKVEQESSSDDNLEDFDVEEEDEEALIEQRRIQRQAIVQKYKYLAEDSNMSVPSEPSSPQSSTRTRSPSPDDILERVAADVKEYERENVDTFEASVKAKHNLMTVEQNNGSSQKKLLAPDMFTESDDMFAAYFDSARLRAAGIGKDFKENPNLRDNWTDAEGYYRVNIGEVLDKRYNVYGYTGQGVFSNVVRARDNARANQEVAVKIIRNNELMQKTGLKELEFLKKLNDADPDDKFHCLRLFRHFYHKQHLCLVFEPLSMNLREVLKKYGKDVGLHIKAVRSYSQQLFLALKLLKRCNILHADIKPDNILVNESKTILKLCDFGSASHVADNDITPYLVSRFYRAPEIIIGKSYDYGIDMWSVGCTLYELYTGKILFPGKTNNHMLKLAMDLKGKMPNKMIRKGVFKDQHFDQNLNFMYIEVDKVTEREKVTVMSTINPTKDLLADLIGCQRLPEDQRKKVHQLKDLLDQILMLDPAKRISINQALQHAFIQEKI
Sequence of Non-receptor tyrosine-protein kinase TYK2 (Homo sapiens) (P29597 whole entry): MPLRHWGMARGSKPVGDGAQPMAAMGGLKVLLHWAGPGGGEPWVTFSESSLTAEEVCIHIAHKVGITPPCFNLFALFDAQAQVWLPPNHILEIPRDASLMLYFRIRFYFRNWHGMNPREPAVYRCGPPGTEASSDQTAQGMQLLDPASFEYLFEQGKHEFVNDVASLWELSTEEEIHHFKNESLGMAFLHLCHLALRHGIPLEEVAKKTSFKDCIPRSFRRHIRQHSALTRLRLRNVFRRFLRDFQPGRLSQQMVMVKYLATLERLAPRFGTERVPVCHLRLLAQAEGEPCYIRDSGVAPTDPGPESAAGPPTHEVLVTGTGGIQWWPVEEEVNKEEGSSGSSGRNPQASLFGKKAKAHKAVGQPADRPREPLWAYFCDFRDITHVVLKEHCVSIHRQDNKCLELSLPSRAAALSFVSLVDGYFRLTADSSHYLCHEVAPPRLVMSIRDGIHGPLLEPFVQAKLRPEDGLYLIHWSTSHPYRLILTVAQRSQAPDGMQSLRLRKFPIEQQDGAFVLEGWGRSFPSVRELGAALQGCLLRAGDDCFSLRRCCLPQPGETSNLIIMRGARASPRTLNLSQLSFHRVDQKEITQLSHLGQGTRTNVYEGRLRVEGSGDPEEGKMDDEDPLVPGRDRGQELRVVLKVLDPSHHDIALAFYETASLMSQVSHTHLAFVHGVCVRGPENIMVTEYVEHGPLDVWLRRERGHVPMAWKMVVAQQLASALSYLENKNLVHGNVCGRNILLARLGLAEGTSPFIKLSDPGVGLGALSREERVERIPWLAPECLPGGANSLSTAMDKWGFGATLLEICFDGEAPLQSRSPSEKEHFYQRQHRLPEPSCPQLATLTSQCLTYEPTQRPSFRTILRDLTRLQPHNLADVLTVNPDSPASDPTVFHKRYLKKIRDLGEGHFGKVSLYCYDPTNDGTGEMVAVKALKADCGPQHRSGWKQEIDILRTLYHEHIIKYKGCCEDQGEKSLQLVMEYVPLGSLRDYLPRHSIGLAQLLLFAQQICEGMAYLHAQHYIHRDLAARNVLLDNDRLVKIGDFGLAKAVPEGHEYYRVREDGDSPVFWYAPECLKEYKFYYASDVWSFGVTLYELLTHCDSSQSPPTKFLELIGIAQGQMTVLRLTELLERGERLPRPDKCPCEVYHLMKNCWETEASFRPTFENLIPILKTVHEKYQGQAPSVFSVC
Sequence of Casein kinase I isoform gamma-1 (Homo sapiens) (Q9HCP0 whole entry, looked up, canonical isoform): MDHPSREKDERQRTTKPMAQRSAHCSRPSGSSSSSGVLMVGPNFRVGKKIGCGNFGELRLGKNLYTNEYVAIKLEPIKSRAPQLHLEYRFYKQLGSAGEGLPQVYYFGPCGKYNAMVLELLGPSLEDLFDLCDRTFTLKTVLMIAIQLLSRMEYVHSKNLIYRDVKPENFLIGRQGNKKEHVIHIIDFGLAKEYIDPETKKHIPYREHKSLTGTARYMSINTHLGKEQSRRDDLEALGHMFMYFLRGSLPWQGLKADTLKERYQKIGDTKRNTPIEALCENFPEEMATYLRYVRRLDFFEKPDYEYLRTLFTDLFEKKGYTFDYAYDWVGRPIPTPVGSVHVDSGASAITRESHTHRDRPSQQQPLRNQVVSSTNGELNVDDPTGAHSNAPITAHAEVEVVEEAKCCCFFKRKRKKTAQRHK
Sequence of Protein-tyrosine kinase 6 (Homo sapiens) (Q13882 whole entry, looked up): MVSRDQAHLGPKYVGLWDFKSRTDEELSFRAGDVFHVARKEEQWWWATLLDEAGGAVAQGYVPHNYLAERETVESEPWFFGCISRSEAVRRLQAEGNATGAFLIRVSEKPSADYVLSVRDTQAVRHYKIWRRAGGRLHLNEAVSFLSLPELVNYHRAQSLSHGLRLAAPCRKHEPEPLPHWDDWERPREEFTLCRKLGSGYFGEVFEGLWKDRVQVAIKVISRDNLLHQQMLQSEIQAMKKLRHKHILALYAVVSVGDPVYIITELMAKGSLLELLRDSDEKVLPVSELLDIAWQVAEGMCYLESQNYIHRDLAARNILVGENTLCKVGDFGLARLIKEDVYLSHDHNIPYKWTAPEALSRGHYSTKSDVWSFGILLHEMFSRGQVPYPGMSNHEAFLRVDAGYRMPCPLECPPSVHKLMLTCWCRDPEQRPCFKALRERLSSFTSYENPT
Sequence of Serine/threonine-protein kinase MAK (Homo sapiens) (P20794 whole entry, looked up): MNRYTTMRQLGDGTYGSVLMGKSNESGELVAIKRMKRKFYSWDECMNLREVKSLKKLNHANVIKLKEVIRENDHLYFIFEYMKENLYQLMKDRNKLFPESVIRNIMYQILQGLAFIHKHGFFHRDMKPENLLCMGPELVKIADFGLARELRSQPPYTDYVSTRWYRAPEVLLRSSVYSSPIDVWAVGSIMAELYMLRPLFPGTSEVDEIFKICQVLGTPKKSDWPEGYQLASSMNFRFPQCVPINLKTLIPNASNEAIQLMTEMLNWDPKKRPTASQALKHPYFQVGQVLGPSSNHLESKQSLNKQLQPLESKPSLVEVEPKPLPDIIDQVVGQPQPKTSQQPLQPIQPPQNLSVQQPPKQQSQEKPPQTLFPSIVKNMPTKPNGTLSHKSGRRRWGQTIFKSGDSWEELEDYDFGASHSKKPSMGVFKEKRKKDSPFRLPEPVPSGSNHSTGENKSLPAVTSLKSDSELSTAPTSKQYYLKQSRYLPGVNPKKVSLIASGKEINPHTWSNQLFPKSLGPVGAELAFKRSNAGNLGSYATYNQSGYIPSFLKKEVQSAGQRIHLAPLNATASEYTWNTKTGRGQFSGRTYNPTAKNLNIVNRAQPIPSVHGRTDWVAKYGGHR
Sequence of Serine/threonine-protein kinase MARK1 (Homo sapiens) (Q9P0L2 whole entry, looked up): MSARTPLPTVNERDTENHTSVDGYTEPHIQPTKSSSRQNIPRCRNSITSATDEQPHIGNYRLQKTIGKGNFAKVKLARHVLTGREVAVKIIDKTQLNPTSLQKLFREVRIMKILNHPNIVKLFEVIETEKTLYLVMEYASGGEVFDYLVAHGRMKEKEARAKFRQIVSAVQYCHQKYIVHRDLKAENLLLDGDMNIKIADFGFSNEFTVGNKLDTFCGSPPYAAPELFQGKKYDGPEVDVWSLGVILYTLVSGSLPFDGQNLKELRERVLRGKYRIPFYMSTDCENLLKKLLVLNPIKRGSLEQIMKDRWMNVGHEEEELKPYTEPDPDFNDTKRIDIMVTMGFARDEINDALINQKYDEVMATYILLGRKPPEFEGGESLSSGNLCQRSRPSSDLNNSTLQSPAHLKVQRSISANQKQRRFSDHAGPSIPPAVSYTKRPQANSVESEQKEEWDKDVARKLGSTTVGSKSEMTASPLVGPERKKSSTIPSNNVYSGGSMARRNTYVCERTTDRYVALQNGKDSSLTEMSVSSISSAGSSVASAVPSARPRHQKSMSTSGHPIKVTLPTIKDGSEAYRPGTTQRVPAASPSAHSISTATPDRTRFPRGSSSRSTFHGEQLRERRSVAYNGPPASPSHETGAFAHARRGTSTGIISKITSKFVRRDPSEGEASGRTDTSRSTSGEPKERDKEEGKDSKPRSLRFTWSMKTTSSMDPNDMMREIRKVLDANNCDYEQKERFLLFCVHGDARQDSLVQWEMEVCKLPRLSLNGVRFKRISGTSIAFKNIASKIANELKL

- inhibition [1]: 2%
- fold change (FC) [2]: 0.26
- fold change (FC) [3]: 0.49
- inhibition [4]: 2%
- fold change (FC) [5]: 0.22
- fold change (FC) [6]: 0.01
Structure (SMILES): CNC(=O)c1ccccc1Oc1nc(Nc2cc(OC)c(OC)c(OC)c2)ncc1Br

- fold change (FC) [7]: 0.01
- inhibition [8]: 0%
- inhibition [9]: 16%
Structure (SMILES): CC(C)[C@H](NC(=O)c1cc(-c2cnn3cc(-c4ccc(OCCN5CCCCC5)cc4)cnc23)cs1)C(F)(F)F

- fold change (FC) [10]: 0.4
- fold change (FC) [11]: 0.01
- fold change (FC) [12]: 0
Structure (SMILES): O=C(N[C@@H](C1CC1)C(F)(F)F)c1cc(-c2cnn3cc(-c4ccc(F)cc4)cnc23)cs1
